# RGS4 inh = human RGS4 inhibition. HEK293 M3R/RGS4 inducible, Fluo-4 calcium flux; active compounds read high; triggered by carbachol at its EC20. B-score at 10 µM. actives 0.45% (n = 310,000). AID 463165;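 active = B-score, a plate-corrected calcium signal, over three deviations above library mean, with baseline fluorescence within five deviations of library mean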;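 also: RGS4 expression induced by doxycycline in cells with stable M3 receptor; B-score is computed from the integrated fluorescence ratio over baseline after carbachol; higher B-score means a larger calcium signal and so more RGS4 inhibition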
# Target sequence (P49798 whole entry, looked up): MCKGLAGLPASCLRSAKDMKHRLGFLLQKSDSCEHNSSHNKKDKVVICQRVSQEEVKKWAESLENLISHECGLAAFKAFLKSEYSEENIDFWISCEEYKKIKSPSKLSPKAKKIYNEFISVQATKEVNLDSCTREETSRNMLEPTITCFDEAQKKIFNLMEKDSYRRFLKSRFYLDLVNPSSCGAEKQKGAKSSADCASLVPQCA
# MrgX1 allo act = human MrgX1 positive allosteric modulation, primary screen; Q96LB2; MrgX1-HEK293, Fluo-4 calcium flux, FDSS; active compounds read high; B-score at 10 µM; actives 0.63% (n = 310,000); AID 588675;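 active = plate-corrected calcium response at least 3 library SD above typical, normal starting fluorescence, not activating the receptor alone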;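 also: compound read alongside a low EC10 to EC30 dose of BAM8-22 agonist; peak minus trough fluorescence over baseline measured at the second addition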
# Target sequence (Q96LB2 whole entry, looked up): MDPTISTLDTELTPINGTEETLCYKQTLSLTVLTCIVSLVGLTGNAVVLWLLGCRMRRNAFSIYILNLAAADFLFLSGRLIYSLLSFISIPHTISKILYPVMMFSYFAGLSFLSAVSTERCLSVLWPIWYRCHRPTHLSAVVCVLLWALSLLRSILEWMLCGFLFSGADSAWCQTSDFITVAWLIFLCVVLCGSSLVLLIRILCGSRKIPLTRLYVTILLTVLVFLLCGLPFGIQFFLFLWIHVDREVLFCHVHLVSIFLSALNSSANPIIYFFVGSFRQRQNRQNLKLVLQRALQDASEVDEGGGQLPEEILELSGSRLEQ
# RGS4 pot = RGS4 potentiation or activation; HEK293 M3R/inducible RGS4, carbachol calcium flux Fluo4; active compounds read low; AID 463111; actives 0.92% (n = 310,000); B-score at 10 µM;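 active = B-score of the integrated calcium signal more than 4 SD below the library mean, with starting fluorescence not abnormally high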;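 also: negative B-score means reduced calcium response which marks RGS4 activation or potentiation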
#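 Reagent: ECmax carbachol challenge; Test system: M3R-expressing HEK293 line, RGS4 induced by doxycycline; Schedule: overnight RGS4 induction, 30 min dye load 37 °C, 20 min compound RT; Detection: calcium dye Fluo4 fluorescence; Read-out: Agonist-evoked peak-minus-minimum fluorescence over baseline, integrated ratio, B score.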
# MrgX1 agonist = activates human MrgX1 receptor signaling | Q96LB2 | MrgX1-HEK293 cells, Fluo-4 calcium fluorescence, agonist mode; active compounds read high | B-score at 10 µM | actives 0.44% (n = 310,000);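 active = calcium response B-score plate-corrected fluorescence ratio at least 3 library SD, with starting fluorescence B-score inside 5 SD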
#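 times = overnight plating, then 30 min 37 °C plus 30 min room-temperature dye loading | assay system = stable human MrgX1 HEK293 cell line | input = fifteen thousand cells per well | signal = kinetic calcium dye fluorescence, Fluo-4 NW | dosing = compound delivered in addition one of three | read-out = B-scored fluorescence response ratio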
# MrgX1 antagonist = human MrgX1 receptor antagonism, primary screen. Q96LB2. MRGX1-HEK293 calcium flux, Fluo-4, BAM8-22 antagonism; active compounds read low. B-score at 10 µM. actives 1.3% (n = 310,000);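 active = calcium-response B-score plate-corrected more than 3 library SD below zero, starting fluorescence within 5 deviations, no agonist response on first addition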;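 also: peak minus trough fluorescence over baseline after final BAM8-22 challenge near maximal dose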
# MrgX1 PAM conf = human MrgX1 positive allosteric modulation, re-confirmation; shares compounds with MrgX1 allo act; activation (ratio percentage), % at 10 µM; actives 13% (n = 1,200); AID 602413; MrgX1-HEK293, Fluo-4 calcium fluorescence, FDSS;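 active = ratio at least 3 SD above the weak peptide control, stable starting fluorescence, no direct agonism earlier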;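 also: compound followed by low BAM8-22 agonist challenge near EC20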
# HEK293 Ca flux = MrgX1 antagonist counter-screen hit in parental HEK293 cells | shares compounds with MrgX1 antagonist | Fluo-4 calcium fluorescence, FDSS | fluorescence ratio F(max-min)/F0 at 10 µM | actives 2% (n = 4,000) | AID 624111;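 active = duplicate-averaged calcium fluorescence ratio at least three times the standard deviation of buffer wells, a nonspecific response in parental cells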
# HEK293 Ca counter = MrgX1 allosteric activator counter-screen hit in parental HEK293 cells; fluorescence ratio F(max-min)/F0 at 10 µM; parental HEK293 calcium flux, Fluo-4 fluorescence ratio; active compounds read high; shares compounds with MrgX1 antagonist; AID 624114; actives 0.4% (n = 4,000);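 active = calcium fluorescence ratio, averaged over duplicates, at least 3 SD of the buffer-well ratio, meaning a nonspecific response in receptor-free cells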;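 also: untransfected parental HEK293 lacking MrgX1 used as counterscreen for MrgX1 allosteric activators; fluorescence change taken during the second addition on a kinetic imager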
# HEK293 Ca cntr2 = activity in parental HEK293 cells lacking MrgX1 receptor | fluorescence ratio F(max-min)/F0 at 10 µM | shares compounds with MrgX1 antagonist | actives 8.7% (n = 4,000) | Fluo-4 calcium fluorescence (FDSS); active compounds read high;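 active = calcium fluorescence ratio at least three times the spread of buffer wells, meaning a non-specific response in parental cells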
# Active calls of the source: *; i = inactive; / = not tested or not shown; ! = not confirmed by another sample. An excerpt weighted towards active compounds, which were near 3.5% of everything screened.
SMILES,RGS4 inh,MrgX1 allo act,RGS4 pot,MrgX1 agonist,MrgX1 antagonist,MrgX1 PAM conf,HEK293 Ca flux,HEK293 Ca counter,HEK293 Ca cntr2
Cc1ccc(Nc2ncnc3sccc23)c(C)c1,i,8*,i,i,i,i,i,i,i
Cc1ccc(OCC(=O)Nc2ccccc2-c2ccccc2)cc1,i,6.6*,i,i,i,i,i,i,i
COc1cccc(NC(=O)NNC(=O)c2ccc3c(c2)NC(=O)C(C)(C)O3)c1,i,i,i,i,i,/,/,/,/
Nc1nc(Br)c2c(F)cccc2c1-c1ccc(Cl)cc1,i,8.3*,i,i,i,i,i,i,i
Nc1ccc(OCc2ccccc2)cc1,i,i,i,i,i,/,/,/,/
CC(C)N1C(=O)CCC1C(=O)N1CCN(c2ccc(F)cc2)CC1 (stereo unspecified),i,i,i,i,i,/,/,/,/
C=C1CCN([C@H](C(=O)OCc2ccc(C)cc2)C(C)C)S(=O)(=O)c2ccccc21,/,i,/,i,i,/,/,/,/
O=C(NCCCN1CCOCC1)c1ccc(CSc2ccc(Cl)cc2)cc1,i,9.1*,i,i,i,i,i,i,i
O=C(c1ccc([N+](=O)[O-])o1)N1CCN(c2nc3c(F)cc(F)cc3s2)CC1,i,i,i,i,i,/,/,/,/
CCCc1ccc(OCc2ccc(C(=O)O)o2)c(OC)c1,i,i,i,i,i,/,/,/,/
COc1ccccc1CN1CC(C(=O)N2CCC(OC)CC2)CCC1=O (stereo unspecified),i,i,i,i,i,/,/,/,/
COc1ccccc1NC(=O)COc1ccc2c(c1)OCO2,i,i,i,i,i,/,/,/,/
O=C(O)C1Sc2[nH]c(=O)sc2C2c3cc(Br)ccc3OC(=O)C12 (stereo unspecified),i,6.5*,i,i,i,i,i,i,i
Nc1ccc(Oc2ccc(Br)cc2)cc1,i,8.4*,i,i,i,i,i,i,i
Cc1cc(NC2CCCC2)n2nc(C)c(-c3ccccc3)c2n1,i,6.8*,i,i,i,i,i,i,i
COc1cc(=O)[nH]c(SC(C)C(=O)Nc2cc(C)on2)n1 (stereo unspecified),i,i,i,i,i,/,/,/,/
O=C(NCCCCNC(=O)C(F)(F)F)C(F)(F)F,i,i,i,i,i,/,/,/,/
CSc1nnc2c3cc(F)ccc3n(Cc3ccccc3)c2n1,i,i,i,i,i,/,/,/,/
Cc1c(Br)c([N+](=O)[O-])nn1C(C)C(=O)NCc1cccs1 (stereo unspecified),i,i,i,i,i,/,/,/,/
Cc1[nH]ncc1-c1nc2ccccc2[nH]1,i,13*,i,i,i,i,i,i,i
O=C(OCCN1C(=O)c2ccccc2C1=O)c1cc(S(=O)(=O)N2CCOCC2)ccc1F,i,6.8*,i,i,i,i,i,i,i
COc1ccc2nc(NC(=S)N(C)C)sc2c1,i,12*,i,i,i,i,i,i,i
COc1ccc(-c2nnc(NC(=O)c3cc(C)on3)s2)cc1,i,8.2*,i,i,i,i,i,i,i
CN(C)CCCN(C(=O)c1ccc(S(=O)(=O)N(C)C2CCCCC2)cc1)c1nc2ccc(F)cc2s1,i,i,i,i,i,/,/,/,/
CC1CN(c2nc3ccccc3cc2-c2ccccc2)CC(C)O1 (stereo unspecified),i,17*,i,i,i,i,i,i,i
SMILES,RGS4 inh,MrgX1 allo act,RGS4 pot,MrgX1 agonist,MrgX1 antagonist,MrgX1 PAM conf,HEK293 Ca flux,HEK293 Ca counter,HEK293 Ca cntr2
COc1ccc(/C(N)=N/OC(=O)c2cccs2)cc1,i,i,i,i,i,/,/,/,/
COc1ccc(Nc2nc(C)c3ccccc3n2)cc1,i,15*,i,i,i,i,i,i,i
CCOC(=O)c1cnc(-c2ccccc2)nc1N,i,10*,i,i,i,i,i,i,i
CNS(=O)(=O)c1cccc(C(=O)NCC(c2ccco2)N(C)C)c1 (stereo unspecified),i,i,i,i,i,/,/,/,/
O=C(N/N=C\c1cccc(OC(=O)c2ccco2)c1)c1ccc2c(c1)OCO2,i,i,i,i,i,/,/,/,/
O=C(Nc1nnc(-c2ccco2)o1)c1ccc([N+](=O)[O-])s1,i,i,i,i,i,/,/,/,/
O=C(NCCc1ccccc1)C(=O)c1c(-c2ccccc2)[nH]c2ccccc12,i,11*,i,i,i,i,i,i,i
OCC1CCCN(c2ncnc3scc(-c4ccccc4)c23)C1 (stereo unspecified),i,6.5*,i,i,i,i,i,i,i
O=C(NC12CC3CC(CC(C3)C1)C2)c1ccc(-c2ccccc2Cl)o1,i,6.7*,i,i,i,i,i,i,i
CC(=N)c1c(O)c2ccccc2oc1=O,i,i,i,i,i,/,/,/,/
COc1ccc(N(CC(=O)Nc2cccnc2)S(=O)(=O)c2ccccc2)cc1Cl,i,16*,i,i,i,i,i,i,i
O=S(=O)(Nc1nc2ccccc2s1)c1cc(F)ccc1F,i,i,i,i,i,/,/,/,/
COc1ccc2[nH]c(=O)c(CN(Cc3nnnn3Cc3ccco3)C3CCCCC3)cc2c1,i,9.3*,i,i,i,i,i,i,i
CCc1cccc(C)c1NC(=S)NCCc1c(C)[nH]c2ccc(C)cc12,i,i,i,i,i,/,/,/,/

# Screens deposited in PubChem BioAssay by Johns Hopkins Ion Channel Center.
